# Like-named read-outs stand apart in the source and are kept apart here.
# What was measured:
# [1] = tested on: 58 cancer cell lines; assay: Spectrum of anticancer activity, 58 cancer cell lines; type: cell-based, human; details: 10 μM
# Method in brief: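 Spectrum screen over 58 human cancer cell lines covering leukemia, CNS, prostate, breast, lung and other tumour types, run in the NCI-60 screen at the National Cancer Institute. % growth inhibition per line; counts of lines above 50% and above 100% inhibition, plus mean growth inhibition across the 58 lines.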
# [2] = tested on: ACHN; assay: GI50 evaluation, ACHN renal cancer; type: cell-based, human; details: cut-off value of 3 μM
# Method in brief: (§1)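 GI50 determined per human cancer cell line, grouped by tumour type, with a 3 μM cut-off applied. Per-panel average GI50 and range were calculated. Fold change was taken as the ratio of the average GI50 to that of a reference antitumor ether lipid.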
# [3] = tested on: nine melanoma cell lines; assay: GI50 evaluation, melanoma cell lines; type: cell-based, human; details: for GI50: Homo sapiens
# Method in brief: as §1
# [4] = tested on: six CNS cancer cell lines; assay: GI50 evaluation, CNS cancer cell lines; type: cell-based, human; details: for GI50: Homo sapiens
# Method in brief: as §1
# [5] = tested on: ovarian cancer cell lines; assay: GI50 evaluation, ovarian cancer cell lines; type: cell-based, human; details: for GI50: Homo sapiens
# Method in brief: as §1
# [6] = tested on: HCT15; assay: GI50 evaluation, HCT15 colon adenocarcinoma; type: cell-based, human; details: cut-off value of 3 μM
# Method in brief: as §1
# [7] = tested on: non-small cell lung cancer cell lines; assay: Cell growth inhibition, panel of nine NSCLC cell lines; type: cell-based, human
# Method in brief: as §1
# [8] = tested on: seven colon cancer cell lines; assay: GI50 evaluation, colon cancer cell lines; type: cell-based, human; details: for GI50: Homo sapiens
# Method in brief: as §1
# [9] = tested on: UO31; assay: GI50 evaluation, UO31 renal cancer; type: cell-based, human; details: cut-off value of 3 μM
# Method in brief: as §1
# [10] = tested on: five breast cancer cell lines; assay: GI50 evaluation, breast cancer cell lines; type: cell-based, human; details: for GI50: Homo sapiens, read-out: calculated average GI50, breast cancer
# Method in brief: as §1
# [11] = tested on: two prostate cancer cell lines; assay: GI50 evaluation, prostate cancer cell lines; type: cell-based, human; details: for GI50: Homo sapiens, read-out: calculated average GI50, prostate cancer
# Method in brief: as §1
# [12] = tested on: COLO205; assay: GI50 evaluation, COLO205 colon cancer; type: cell-based; details: Homo sapiens, COLO 205, read-out: GI50, COLO205
# Method in brief: as §1
# [13] = tested on: eight renal cancer cells; assay: GI50 evaluation, renal cancer cells; type: cell-based, human; details: for GI50: Homo sapiens
# Method in brief: as §1
# [14] = tested on: HCC2998; assay: GI50 evaluation, HCC2998 colon cancer; type: cell-based; details: Homo sapiens, HCC 2998, read-out: GI50, HCC2998
# Method in brief: as §1
# [15] = tested on: four leukemic cancer cells; assay: GI50 evaluation, leukemic cancer cells; type: cell-based, human; details: from average GI50
# Method in brief: as §1
# [16] = tested on: H322M; assay: Cell growth inhibition; type: cell-based; details: Homo sapiens, NCI-H322M, read-out: % growth inhibition, H322M
# Method in brief: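 Single-dose screen of non-small cell lung cancer lines (adenocarcinoma, metastatic adenocarcinoma, large cell and squamous carcinoma) with test compound at 10 μM. Read-out is % growth inhibition per cell line. Run as part of the NCI-60 human tumour cell line screen at the National Cancer Institute.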
# [17] = tested on: normal human foetal lung fibroblast MRC-5 cell line; assay: Selectivity against normal cells, MRC-5; type: cell-based; details: lung cancer cells rather than normal lung cells (MRC-5)
# [18] = Selectivity against normal cells, MRC-5; type: cell-based, human; details: human, MRC-5 normal foetal lung fibroblast cells
# [19] = tested on: CDK8; assay: Western blot in A549 cells, CDK8; type: cell-based, human; details: western blot (Fig. S1)
# [20] = tested on: CDK2; assay: Western blot in A549 cells, CDK2; type: cell-based, human; details: 24 h
# [21] = tested on: CDK4; assay: Western blot in A549 cells, CDK4; type: cell-based, human; details: 24 h
# [22] = tested on: A549 cells; assay: Cell cycle distribution analysis; type: cell-based, human; details: 24 h, different concentrations
# Method in brief: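 A549 lung cancer cells were treated with several concentrations of test compound, stained with propidium iodide for DNA content, and analysed by flow cytometry. Fractions in G0/G1, S and G2/M phases were quantified.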
# [23] = tested on: PARP; assay: Western blot in A549 cells, PARP and cleaved PARP; type: cell-based, human; details: 24 h
# [24] = tested on: CDK1; assay: Western blot in A549 cells, CDK1; type: cell-based, human; details: western blot (Fig. S1)
# [25] = tested on: phospho-Rb (p-Rb); assay: Western blot in A549 cells, phospho-Rb; type: cell-based, human; details: 24 h
# [26] = tested on: CDK6; assay: Western blot in A549 cells, CDK6; type: cell-based, human; details: 24 h
# [27] = tested on: cyclin D1; assay: Western blot in A549 cells, cyclin D1; type: cell-based, human; details: 24 h
# [28] = tested on: caspase 8; assay: Western blot in A549 cells, caspase 8; type: cell-based, human; details: 24 h
# [29] = tested on: A549 cells; assay: Annexin V-FITC/PI double staining analysis; type: cell-based, human; details: 48 h, different concentrations
# Method in brief: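 A549 cells were treated with several concentrations of test compound, stained with annexin-V and propidium iodide, and analysed by FACS. Live, early apoptotic, late apoptotic and necrotic populations were quantified as percentages.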
# [30] = tested on: CDK7; assay: Western blot in A549 cells, CDK7; type: cell-based, human; details: western blot (Fig. S1)
# [31] = tested on: BAX; assay: Western blot in A549 cells, BAX; type: cell-based, human; details: 24 h
# [32] = read-out: calculated average GI50, melanoma
# [33] = read-out: GI50 range, CNS cancer
# [34] = read-out: calculated average GI50, CNS cancer
# [35] = read-out: GI50 range, ovarian cancer
# [36] = read-out: calculated average GI50, ovarian cancer
# [37] = Homo sapiens, read-out: GI50 range, non-small cell lung cancer
# [38] = Homo sapiens, read-out: calculated average GI50, non-small cell lung cancer
# [39] = read-out: calculated average GI50, colon cancer
# [40] = read-out: GI50 range, renal cancer
# [41] = read-out: calculated average GI50, renal cancer
# [42] = read-out: GI50 range, colon cancer
structure (smiles),measurement,setting,value
CCCCCCCCCCCCCCCCCCOc1ccccc1CC(=O)OCC[N+]1(C)CCCCC1.[I-] [Compound 10],number of cell lines out of 58 inhibited by more than 50%,[1],31
same,number of cell lines out of 58 inhibited by more than 100%,[1],6
same,"GI50 relative to cut-off, ACHN",[2],more than the applied cut-off value
same,GI50,"[3]; read-out: GI50 range, melanoma",1700 to 2790 nM
same,GI50,[3]; [32],2070 nM
same,GI50,[4]; [33],1390 to 2930 nM
same,GI50,[4]; [34],1920 nM
same,GI50,[5]; [35],1540 to 18200 nM
same,GI50,[5]; [36],6280 nM
same,"GI50 relative to cut-off, HCT15",[6],outside the applied cut-off window
same,GI50,[7]; [37],1320 to 5780 nM
same,GI50,[7]; [38],2350 nM
same,GI50,[8]; [39],2160 nM
same,"GI50 relative to cut-off, UO31",[9],more than the applied cut-off value
"CCCCCCCCCCCCCCCCCCOCC(COP(=O)([O-])OCC[N+](C)(C)C)OC (centres unmarked) [edelfosine, reference compound]",GI50,[10],> 67200 nM
same,GI50,[11],> 53600 nM
same,GI50,[12],2650 nM
same,GI50,[13]; [40],12100 to 72800 nM
same,GI50,[13]; [41],25000 nM
same,GI50,"[3]; read-out: GI50 range, melanoma",15400 to 98400 nM
same,GI50,[3]; [32],38700 nM
same,GI50,[4]; [33],8750 to 58500 nM
same,GI50,[4]; [34],21400 nM
same,GI50,[5]; [35],6670 to 42300 nM
same,GI50,[5]; [36],25200 nM
same,GI50,[14],2380 nM
same,GI50,[7]; [37],7050 to 46800 nM
same,GI50,[7]; [38],25200 nM
same,GI50,[8]; [42],2380 to 14700 nM
same,GI50,[8]; [39],7800 nM
CCCCCCCCCCCCCCCCCCOc1ccccc1CC(=O)OCC[N+](CC)(CC)CC.[I-] [Compound 8],GI50,[10],1430 nM
same,"fold increase compared to the potency of edelfosine, breast cancer",[10]; from average GI50,~47 fold
same,number of cell lines out of 58 inhibited by more than 50%,[1],49
same,number of cell lines out of 58 inhibited by more than 100%,[1],10
same,"GI50 relative to cut-off, ACHN",[2],more than the applied cut-off value
same,"average fold increase compared to the potency of edelfosine, leukemia",[15],13 fold
same,GI50,"[3]; read-out: GI50 range, melanoma",880 to 1900 nM
same,GI50,[3]; [32],1330 nM
same,"average fold increase compared to the potency of edelfosine, melanoma",[3]; from average GI50,29 fold
same,GI50,[4]; [33],970 to 1620 nM
same,GI50,[4]; [34],1350 nM
same,"fold increase compared to the potency of edelfosine, CNS cancer",[4]; from average GI50,more than 15 fold
same,GI50,[5]; [35],920 to 7580 nM
same,GI50,[5]; [36],2670 nM
same,"GI50 relative to cut-off, HCT15",[6],outside the applied cut-off window
same,GI50,[7]; [37],1100 to 4030 nM
same,GI50,[7]; [38],1800 nM
same,GI50,[8]; [42],1040 to 4390 nM
same,GI50,[8]; [39],1880 nM
same,"GI50 relative to cut-off, UO31",[9],more than the applied cut-off value
CCCCCCCCCCCCCCCCCCOc1ccccc1CC(=O)OCC[N+]1(C)CCCC1.[I-] [Compound 9],number of cell lines out of 58 inhibited by more than 50%,[1],43
same,number of cell lines out of 58 inhibited by more than 100%,[1],3
same,"GI50 relative to cut-off, ACHN",[2],more than the applied cut-off value
same,GI50,"[3]; read-out: GI50 range, melanoma",1630 to 2820 nM
same,GI50,[3]; [32],2070 nM
same,GI50,[4]; [33],1260 to 2830 nM
same,GI50,[4]; [34],1820 nM
same,GI50,[5]; [35],1520 to 18900 nM
same,GI50,[5]; [36],6300 nM
same,"GI50 relative to cut-off, HCT15",[6],outside the applied cut-off window
same,GI50,[7]; [37],1220 to 8220 nM
same,GI50,[7]; [38],2670 nM
same,GI50,[8]; [39],2170 nM
same,"GI50 relative to cut-off, UO31",[9],more than the applied cut-off value
CCCCCCCCCCCCCCCCCCOc1ccccc1CC(=O)OCC[N+](C)(C)C.[I-] [Compound 6],inhibition at 10 µM,[16],33.5%
same,"selectivity index, average",[17],10.31
same,"selectivity index, range",[17],7.70–13.36
same,GI50,[18],16700 nM
same,number of cell lines out of 58 inhibited by more than 50%,[1],50
same,number of cell lines out of 58 inhibited by more than 100%,[1],9
same,GI50,[11],1600 nM
same,"fold increase compared to the potency of edelfosine, prostate cancer",[11]; from average GI50,33.5 fold
same,GI50,[13]; [40],490 to 1750 nM
same,GI50,[13]; [41],1350 nM
same,"average fold increase compared to the potency of edelfosine, renal cancer",[13]; from average GI50,18.5 fold
same,CDK8 protein level,[19],no dose-dependent inhibition
same,GI50,"[3]; read-out: GI50 range, melanoma",1570 to 2340 nM
same,GI50,[3]; [32],1730 nM
same,CDK2 protein level,[20],dose-dependent inhibition
same,GI50,[4]; [33],1230 to 2030 nM
same,GI50,[4]; [34],1590 nM
same,CDK4 protein level,[21],dose-dependent inhibition
same,counts of cells in G0/G1 phase,[22],increased dose-dependently
same,counts of cells in the S and G2/M phases,[22],decreased in a dose-dependent pattern
same,GI50,[5]; [35],650 to 9840 nM
same,GI50,[5]; [36],2640 nM
same,"fold increase compared to the potency of edelfosine, ovarian cancer",[5]; from average GI50,9.5 fold
same,PARP cleavage,[23],dose-dependent PARP cleavage
same,CDK1 protein level,[24],no dose-dependent inhibition
same,formation of phospho-Rb (p-Rb),[25],inhibited dose-dependently
same,CDK6 protein level,[26],dose-dependent inhibition
same,cyclin D1 protein level,[27],dose-dependent inhibition
same,caspase 8 cleavage,[28],cleavage of caspase 8
same,inhibition at 10 µM,"[7]; Homo sapiens, read-out: % growth inhibition (range) against H460, A549, HOP62, HOP92, and H522 cell lines, 10 µM",88.5 to 114%
same,GI50,[7]; [37],1250 to 2170 nM
same,GI50,[7]; [38],1620 nM
same,"average fold increase compared to the potency of edelfosine, NSCLC",[7]; from average GI50,15.5 fold
same,apoptosis induction (early apoptosis population),[29],increase in the portion of cells that entered the early apoptosis state
same,necrosis,[29],no significant necrosis
same,CDK7 protein level,[30],no dose-dependent inhibition
same,GI50,[8]; [42],1590 to 2960 nM
same,GI50,[8]; [39],1910 nM
same,"average fold increase compared to the potency of edelfosine, colon cancer",[8]; from average GI50,4 fold
same,BAX level,[31],dose-dependent upregulation of BAX
